Most compounds without a hit are left out; they make up all but 1.7% or so of the library.
CSN inh: inhibitors of human CSN-mediated cullin deneddylation; inhibition, % at 12.5 µM; Purified CSN, SCF-Nedd8-OG deneddylation, fluorescence polarization; Q92905; 0.38% of 360,000 active; AID 651999;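 active = pattern-corrected inhibition above about 35%, with an unprinted fluorescence ratio check between 0.5 and 1.5, limit read from the data, passing the limit was not always enough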
Target sequence (Q92905 whole entry, looked up, one chain of several): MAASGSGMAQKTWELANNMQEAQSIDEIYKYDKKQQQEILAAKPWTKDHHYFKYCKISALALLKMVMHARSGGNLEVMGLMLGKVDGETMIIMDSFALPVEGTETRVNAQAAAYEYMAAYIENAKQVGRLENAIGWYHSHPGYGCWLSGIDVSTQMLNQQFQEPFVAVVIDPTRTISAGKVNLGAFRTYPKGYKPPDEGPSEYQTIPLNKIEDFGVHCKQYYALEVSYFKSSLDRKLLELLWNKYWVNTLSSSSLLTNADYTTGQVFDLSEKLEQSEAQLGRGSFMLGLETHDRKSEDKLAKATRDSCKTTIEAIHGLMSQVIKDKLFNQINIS
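Assay system: Purified human Csn5 enzyme expressed in HEK293T cells | Amount: Enzyme 0.24 nM | Measured by: Fluorescence polarization readout | Medium: Tris/NaCl/DTT buffer, pH 7.5 | Compound dosing: One concentration, 12.5 µM, 0.25% DMSO | Times: 90 min incubation of compound, enzyme and substrate at room temperature | Control set: no-enzyme wells high, enzyme-with-substrate wells low | Read-out: % inhibition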
IDE inh: inhibits human insulin-degrading enzyme in HEK cells. P14735. FAbetaB cleavage, fluorescence polarization. inhibition, % at 5.59 µM. 0.41% of 320,000 active. AID 434962;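 active = percent inhibition above the average of all tested compounds plus 3 SD, set per screening campaign, cut at about 16% in these data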;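 also: IDE supplied by intact live HEK cells; FP after avidin binding of uncleaved biotin substrate so inhibition keeps polarization high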
Rpn11 inh: Rpn11 (human) deubiquitinase inhibition; 0.59% of 360,000 active; O00487; AID 588493; calls only at 20 µM; human 26S proteasome, Ub4-pepOG fluorescence polarization; 20S core pre-blocked with epoxomicin;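 active = inhibition at 20 µM, scaled to each plate's controls, above about 33%, limit read from the data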
Target sequence (O00487 whole entry, looked up): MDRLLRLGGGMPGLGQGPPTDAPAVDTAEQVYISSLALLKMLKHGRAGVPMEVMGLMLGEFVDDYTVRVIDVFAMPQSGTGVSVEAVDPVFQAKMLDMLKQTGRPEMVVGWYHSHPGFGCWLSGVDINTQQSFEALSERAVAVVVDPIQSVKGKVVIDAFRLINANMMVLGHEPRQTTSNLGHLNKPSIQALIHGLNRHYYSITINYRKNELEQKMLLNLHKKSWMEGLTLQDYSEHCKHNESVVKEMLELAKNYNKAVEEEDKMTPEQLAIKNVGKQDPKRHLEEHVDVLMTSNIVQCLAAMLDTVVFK
TPT1 inh: inhibitors of Candida albicans tRNA 2'-phosphotransferase TPT1 | recombinant caTPT1, FP RNA substrate dephosphorylation | inhibition, % at 5 µM | 0.81% of 300,000 active;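 active = inhibition above the mean of all tested compounds plus 3 SD, set per screening campaign, cut at about 24% in these data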
HNF4A DNA FP: change in binding of human HNF4 alpha to DNA; P41235; HNF4a-FITC DNA binding, fluorescence polarization, 1 h; activity change, % at 10 µM; 0.3% of 360,000 active; AID 1224865; in the data active = activity change above about 30%, passing the limit was not always enough
IDE act: boosts human insulin-degrading enzyme activity in HEK cells; 0.073% of 340,000 active; activation, % at 5.96 µM; P14735; FAbeta-B cleavage, fluorescence polarization; 0% vehicle, 100% cell-free pure enzyme wells; AID 493087;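 active = activation above the mean of all tested compounds plus 3 SD, set per screening campaign, cut at about 17% in these data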
Rpn11 inh conf: confirmation of human proteasome Rpn11 inhibitors; shares compounds with Rpn11 inh; purified human 26S proteasome, Ub4-pepOG fluorescence polarization; proteasome pretreated with epoxomicin; inhibition, % at 20 µM; 29% of 1,900 active; AID 602318
MMP-2 counter: MMP-2 (human) inhibition counter-screen; AID 602330; recombinant MMP-2, FRET peptide cleavage fluorescence; inhibition, % at 20 µM; shares compounds with Rpn11 inh; 4% of 1,900 active;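 also: human MMP-2 activated beforehand with APMA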
Thrombin inh: counter-screen for RPN11 inhibitors: inhibition of bovine thrombin; inhibition, % at 20 µM; 13% of 1,900 active; bovine thrombin cleavage of Ub4-pepOG, fluorescence polarization; AID 602333; shares compounds with Rpn11 inh;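 active = mean inhibition at least 40% at 20 µM, or signal 3 deviations below plate average, so some actives read negative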
A number is an active result; – = inactive; · = no result given; + = active, no number. Rule as the data show it, unless noted: active = inhibition above about 40%; inactive = the rest.

SMILES	CSN inh	IDE inh	Rpn11 inh	TPT1 inh	HNF4A DNA FP	IDE act	Rpn11 inh conf	MMP-2 counter	Thrombin inh
CCOc1ccc2nc(SCC(=O)NCc3ccco3)sc2c1	–	–	+	–	–	–	–	–	–
N#C/C(=C\N1CCOCC1)c1ccccc1	–	–	–	–	–	–	·	·	·
O=C(CCCn1c(=S)[nH]c2ccccc2c1=O)N1CCN(c2cccc(Cl)c2)CC1	–	–	+	–	–	–	64	65	–
Cc1cccc(-c2noc(-c3c(C)noc3C)n2)c1	–	–	–	–	–	·	·	·	·
Cc1ccc(CNC(=O)c2cc3c(=O)n4ccccc4nc3n(Cc3ccco3)c2=N)cc1	–	–	–	–	–	–	·	·	·
CC(=O)Nc1ccc(CN2C(=O)C(C)(C)ON=C2c2ccc(C(F)(F)F)cc2)cc1	–	·	–	·	–	·	·	·	·
COc1cc(/C=C2/C(=N)N3C(=NC2=O)SN=C3S(=O)(=O)C(C)C)ccc1OC(=O)c1ccco1	–	–	+	–	–	–	–	–	–
N#Cc1c(C(F)(F)F)cc(-c2ccco2)nc1SCc1ccncc1	–	–	+	–	–	–	–	–	–
O=C(N/N=C/c1ccc(-c2ccc(S(=O)(=O)Nc3ncccn3)cc2)o1)c1cc2ccccc2cc1O	–	–	+	–	–	–	51	–	–
CCCCc1ccc(-c2csc(/C(C#N)=C\c3ccc(C)o3)n2)cc1	38	–	+	–	45	–	–	–	–
COc1ccc(NC(=O)CN(C)C(=O)CCSc2ccc(C)cc2)cc1	–	–	–	–	–	–	·	·	·
CN(CCC#N)C(=O)COC(=O)c1c2c(nc3ccccc13)/C(=C/c1ccco1)CC2	–	–	+	–	–	–	45	–	–
COC(=O)c1ccccc1NC(=O)CCS(=O)(=O)c1ccc(Br)cc1	–	·	+	·	–	–	114	–	–
O=NN(CC(=O)NN=CC=Cc1ccccc1)CC(=O)NN=CC=Cc1ccccc1	–	·	+	·	–	·	–	–	–
COc1cccc(/C=N/NC(=O)c2c(C)nc3ccc(Cl)cn23)c1O	–	–	+	–	–	–	–	–	–
CSc1nc(-c2ccco2)cc(C(F)(F)F)c1C#N	–	–	+	–	–	–	–	–	–
CNC(=O)C[C@H]1C(=O)N(C2CCCCC2)C[C@@H]1CSC	–	·	–	·	–	·	·	·	·
CCOCCCNS(=O)(=O)c1ccc(OC)c(Cl)c1Cl	–	–	–	–	–	–	·	·	·
CCC1CCC(C(=O)NNC(=O)OC)CC1 (configuration not stated)	–	–	–	–	–	–	·	·	·
CCCCCn1c(NC(=O)c2ccco2)c(S(=O)(=O)c2ccc(C)cc2)c2nc3ccccc3nc21	–	–	–	–	–	–	·	·	·
COc1ccc(/C=C2\CCCc3c2nc2ccccc2c3C(=O)O)cc1OC	·	–	·	–	·	·	·	·	·
CC(=O)N(c1ccc2oc(=O)sc2c1)S(=O)(=O)c1cccc2cccnc12	–	–	+	–	31	–	–	–	–
CN=Cc1sc2ccccc2c1O	–	–	–	–	–	–	·	·	·
CCCSc1nnc(CN2CCOCC2)n1C	–	–	+	–	–	–	–	–	–
Cc1cc(Br)ccc1OCC(=O)NNC(=O)c1ccc(NC(=O)C2CC2)cc1	–	–	+	–	–	–	–	–	–
SMILES	CSN inh	IDE inh	Rpn11 inh	TPT1 inh	HNF4A DNA FP	IDE act	Rpn11 inh conf	MMP-2 counter	Thrombin inh
O=c1[nH]c(CN2CCN(c3ccccc3)CC2)nc2scc(-c3ccccc3)c12	–	–	+	–	–	–	–	–	–
COc1ccc(C(CNC(=O)Cc2ccc3ccccc3c2)N(C)C)cc1 (configuration not stated)	–	–	–	–	–	–	·	·	·
CCOc1ccc(NC(=O)CC2C(=O)NCCN2C(=O)Nc2ccccc2)cc1 (configuration not stated)	–	–	–	–	–	–	·	·	·
CCOC(=O)c1sc(NC(=O)CSc2nc3cccnc3n2C)nc1C	–	–	–	–	–	–	·	·	·
O=c1[nH]n2cc(-n3cc([N+](=O)[O-])cn3)cnc2c1Br	–	–	–	–	–	–	·	·	·
Cc1ccc2nc(C)cc(Nc3ccc([N+](=O)[O-])cc3)c2c1	–	–	+	–	–	·	–	–	–
Cc1cc(C)cc(CC2CC(=O)N(c3ccc4c(c3)OCCO4)C2=O)c1 (configuration not stated)	–	–	–	–	–	–	·	·	·
CCOc1ccc(NC(=O)COc2cccc3cccnc23)cc1S(=O)(=O)N1CCCC1	–	·	–	·	–	·	·	·	·
O=C(Nc1nc(-c2ccco2)cs1)c1ccccc1	–	–	+	–	–	–	–	–	–
O=C(Nc1cccc2nsnc12)c1ccc(-c2ccc(Br)cc2)o1	–	–	+	–	–	–	–	–	–
CNS(=O)(=O)c1cccc(C(=O)NNC(=O)CN(C)S(=O)(=O)c2ccc(Cl)cc2)c1	–	–	–	–	–	–	·	·	·
Cc1nnc(-c2ccco2)c2cn(-c3cccc(Br)c3)nc12	–	–	+	–	–	–	–	–	–
CCCCCCSc1ccc(-c2nc3ccc(Cl)cn3c2NCCCC)cc1OC	–	–	+	·	–	–	–	–	–
COc1ccc(OC)c(Nc2nc3nonc3nc2N2CCCC(C)C2)c1 (configuration not stated)	–	–	+	–	–	–	–	–	–
CCOc1cc(/C=C2\NC(=S)N(c3c(C)n(C)n(-c4ccccc4)c3=O)C2=O)ccc1O	–	–	+	–	–	–	67	–	45
COc1ccccc1CNC(=O)COc1ccc(S(=O)(=O)N2CCOCC2)cc1	–	–	–	–	–	–	·	·	·
CN(C(=O)COc1ccc2c(-c3ccccc3)cc(=O)oc2c1)C1CCS(=O)(=O)C1 (configuration not stated)	–	–	+	–	–	–	–	–	–
Cc1cc(F)ccc1NS(=O)(=O)c1cccc2nsnc12	–	–	–	–	–	–	·	·	·
O=C(O)CC1C(=O)NCCN1C/C=C/c1ccccc1 (configuration not stated)	–	–	–	–	–	–	·	·	·
COc1ccc2nc(SCC(=O)Nc3ccc(S(=O)(=O)N4CCCC4)cc3)c(C#N)cc2c1	–	–	+	–	–	–	–	–	–
Cc1cc(N2CCCC2)c(F)cc1/C=C\[N+](=O)[O-]	–	·	+	·	–	–	60	–	–
COc1cc(OC)c(OC)cc1/C=N/Nc1nc2ccccc2[nH]1	–	–	–	–	–	–	·	·	·
CCC1(c2ccc(F)cc2)NC(=O)N(CC(=O)Nc2ccc(-c3nc4ccc(C)cc4s3)cc2)C1=O (configuration not stated)	–	–	+	–	–	–	–	–	–

Screening results (PubChem)
